Drawing on ChEMBL document CHEMBL3872233, “Topical Treatment of Leishmania tropica Infection Using (-)-α-Bisabolol Ointment in a Hamster Model: Effectiveness and Safety Assessment” (J Nat Prod, 2016), this text covers Activity for one molecule.

Activity calls are given as the source filed them. The rule behind the calls is not given here.

In data set [1] the test system is Leishmania tropica. Description: Antileishmanial activity against Leishmania tropica MHOM/MA/1988/LEM1314 promastigotes infected in Syrian hamster assessed as reduction in lesion thickness at 2.5 % administered once daily tropically on footpad for 3 weeks starting at week 7 post infection measured 1 week post last dose relative to control. The data set is classed as functional. Also on record: scale not given: the % may be the effect or the level left. The method, boiled down:
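L. tropica stationary-phase promastigotes (3 × 10^7 in 50 μL PBS) injected into the left hind footpad. Treatment began at week 7 (+75% footpad thickness) and ran daily for 21 days, n = 10/group. Routes were 50 mg ointment on the lesion (cetyl alcohol/lanolin/petrolatum base), gavage in olive oil, or intralesional meglumine antimoniate 2 mg SbV/kg. Lesion thickness was measured weekly against base-only ointment; sacrifice was 1 week after the last dose.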

Data set [2] relates to Syrian golden hamster. Put plainly: Toxicity in Syrian hamster infected with Leishmania tropica MHOM/MA/1988/LEM1314 promastigotes assessed as urea levels at 200 mg/kg administered through oral gavage for 3 weeks starting at week 7 post infection measured 1 week post last dose (reference value: 32.5 +/- 0.8 mg/dl). It counts as organism-based, Mesocricetus auratus. Conditions: in vivo, 168 h.

Data set [3] deals with Syrian golden hamster. Put plainly: Toxicity in Syrian hamster infected with Leishmania tropica MHOM/MA/1988/LEM1314 promastigotes assessed as mean serum ALT levels at 1 % administered tropically on footpad for 3 weeks starting at week 7 post infection measured 1 week post last dose (reference value: 81.6 +/- 4.9 U/L). The data set is classed as organism-based, Mesocricetus auratus. As to conditions: in vivo, topical_or_ocular, 168 h.

The subject of data set [4] is Syrian golden hamster. Put plainly: Toxicity in Syrian hamster assessed as mean serum ALT levels at 500 mg/kg administered through oral gavage for 28 days (reference value: 82.2 +/- 4.8 U/L). The data set is classed as organism-based, Mesocricetus auratus. Conditions: in vivo, 672 h.
The subject of data set [5] is Syrian golden hamster. Description: Toxicity in Syrian hamster infected with Leishmania tropica MHOM/MA/1988/LEM1314 promastigotes assessed as mean serum ALT levels at 2.5 % administered tropically on footpad for 3 weeks starting at week 7 post infection measured 1 week post last dose (reference value: 81.6 +/- 4.9 U/L). It counts as organism-based, Mesocricetus auratus. Conditions: in vivo, topical_or_ocular, 168 h.

The subject of data set [6] is Leishmania tropica. Description: Antileishmanial activity against Leishmania tropica MHOM/MA/1988/LEM1314 promastigotes infected in Syrian hamster assessed as reduction in parasite load in foodpad skin at 1 % administered once daily tropically on footpad for 3 weeks starting at week 7 post infection measured 1 week post last dose by qPCR analysis relative to control. The arrangement: scale not given: the % may be the effect or the level left. The data set is classed as functional. The gist of the method:
(§1)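 Hamsters were infected in the footpad and treated daily for 21 days from week 7 post-infection, n = 10/group, and sacrificed 1 week after the last dose. Footpad skin, liver and spleen DNA was assayed by L. tropica-specific TaqMan qPCR (chromosome 29 target), in triplicate with 50 ng DNA per 25 μL reaction. Load was interpolated from Ct on a calibration curve of promastigote DNA, relative to base-ointment controls.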
On the technique in general: In qPCR the cycle at which signal appears reflects the starting amount.

The subject of data set [7] is Syrian golden hamster. Put plainly: Toxicity in Syrian hamster assessed as change in body weight at 500 mg/kg, po or 5 % administered tropically on footpad for 28 days. It counts as organism-based, Mesocricetus auratus. Conditions: in vivo, 672 h.
The subject of data set [8] is Leishmania tropica. Description: Antileishmanial activity against Leishmania tropica MHOM/MA/1988/LEM1314 promastigotes infected in Syrian hamster assessed as reduction in parasite load in liver at […] administered once daily through oral gavage for 3 weeks starting at week 7 post infection measured 1 week post last dose by qPCR analysis relative to control. It counts as functional, tissue-based. The gist of the method: as §1

Take `CC(C)=CCC[C@](C)(O)[C@@H]1CC=C(C)CC1` [LEVOMENOL]: the Activity in the data set with Leishmania tropica [1] stood at 56.4%; in the data set on Syrian golden hamster [2] it was 34.4 mg/dL; with Syrian golden hamster [3] it was 81.9 U/L; in the data set on Syrian golden hamster [4] it was 82.6 U/L; in the data set with Syrian golden hamster [5] it was 81.3 U/L; in the data set on Leishmania tropica [6] it was 56%. In addition, in the data set on Syrian golden hamster [7], the Activity entry is recorded as “Non-Toxic”. In addition, the result in the data set with Leishmania tropica [8] was Active.
